{"data": "Published values collected from several papers", "cell line": "T47D", "observed": "cell growth or viability", "note": "pEC50, pIC50: −log10 of the molar value."}
{"SMILES": "C=C[C@]1(C)C=C2CC[C@H]3C(C)(C)CCC[C@]3(C)[C@H]2CC1", "technique": "MTT", "time": "75 h", "quantity": "pIC50", "result": 3.80}
{"SMILES": "CS(=O)(=O)NCCCCN=C=S", "technique": "MTT", "time": "24 h", "quantity": "pIC50", "result": 4.57}
{"SMILES": "C[C@H](Nc1ccc2c(c1)OCCn1cc(N3C(=O)OC[C@H]3C(F)F)nc1-2)C(N)=O", "technique": "ATP luminescence", "time": "5 days", "quantity": "pEC50", "result": 7.51}
{"SMILES": "COC(=O)c1cc(C(C)=NNc2nc(-c3ccc4c(c3)OCCCO4)cs2)ccc1O", "technique": "MTT", "time": "96 h", "quantity": "pIC50", "result": 4.67}
{"SMILES": "COc1cccc2c1C(=O)c1c(O)c3c(c(O)c1C2=O)C[C@@](O)(C(=O)CO)C[C@@H]3O[C@H]1C[C@H](N)[C@H](O)[C@H](C)O1", "technique": "MTT", "time": "24 h", "quantity": "pIC50", "result": 4.12}
{"SMILES": "COC(=O)c1cc(C(C)=NNc2nc(-c3ccc(C)cc3)cs2)ccc1O", "technique": "MTT", "time": "96 h", "quantity": "pIC50", "result": 4.62}
{"SMILES": "N#CSCCCCOc1ccc2c(-c3ccccc3)cc(=O)oc2c1", "technique": "SRB", "quantity": "GI50", "result": "34 µM"}
{"SMILES": "Cc1nc(NC(=O)N2CCC[C@H]2C(N)=O)sc1-c1ccnc(C(C)(C)C(F)(F)F)c1", "technique": "ATP luminescence", "time": "5 days", "quantity": "pEC50", "result": 6.35}
{"SMILES": "CN(C)c1cccc2c(S(=O)(=O)NCCCCN=C=S)cccc12", "technique": "MTT", "time": "24 h", "quantity": "pIC50", "result": 4.68}
{"SMILES": "COc1cccc2c1C(=O)c1c(O)c3c(c(O)c1C2=O)C[C@@](O)(C(=O)CO)C[C@@H]3O[C@H]1C[C@H](N)[C@H](O)[C@H](C)O1", "technique": "MTT", "time": "75 h", "quantity": "pIC50", "result": 6.57}
{"SMILES": "Cc1c(Cl)c(=O)oc2cc(OCCCCSC#N)ccc12", "technique": "SRB", "quantity": "GI50", "result": "24 µM"}
